# The source made the active and inactive calls. The calls are words filed in the database; no cut-off is given here. Non-standard residues stand in square brackets, D forms with d. Residues, ends and D or L forms follow the SMILES beside them. Dmt = Cc1cc(O)cc(C)c1C[C@H](N)C(=O)O
# Key:
# [1] = biological target: T1, Mu-type opioid receptor (Homo sapiens, UniProt P35372); assay: Displacement of [3H]DAMGO from human MOR expressed in CHO cell membranes after 60 mins by liquid scintillation counting
# T1 sequence (P35372 whole entry): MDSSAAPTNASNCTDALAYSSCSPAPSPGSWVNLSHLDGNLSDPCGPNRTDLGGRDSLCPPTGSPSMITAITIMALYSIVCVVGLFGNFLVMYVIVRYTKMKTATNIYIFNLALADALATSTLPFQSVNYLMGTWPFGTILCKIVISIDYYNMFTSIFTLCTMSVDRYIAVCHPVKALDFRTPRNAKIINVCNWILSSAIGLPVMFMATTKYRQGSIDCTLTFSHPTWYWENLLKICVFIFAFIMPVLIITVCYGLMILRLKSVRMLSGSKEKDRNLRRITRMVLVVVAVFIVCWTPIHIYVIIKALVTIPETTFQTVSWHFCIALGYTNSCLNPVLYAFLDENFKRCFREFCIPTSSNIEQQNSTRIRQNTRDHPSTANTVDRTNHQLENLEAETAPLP
# [2] = Metabolic stability in C57BL/6 mouse hind limb assessed as compound remaining at 150 ul, sc measured after 72 hrs post dose by SPECT/CT analysis; type: ADME, organism-based, Hindlimb; settings: read-out: Stability
# Procedure, shortened: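 Hydrogel degradation was followed after subcutaneous injection in mice by determining the hydrogel volume remaining at the injection site, up to 72 h.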
# [3] = tested on: Mus musculus; assay: Antinociceptive activity in sc dosed CD1 mouse assessed as increase in tail-flick latency measured up to 24 hrs post dose; type: functional, organism-based
# [4] = Prodrug conversion in human plasma assessed as H-Dmt-DArg-Phe-Phe-Gln-Phe-Gln-OH metabolite formation at 9 uM after 30 to 45 mins by LC-MS analysis; type: ADME, cell-free
# Procedure, shortened: (§1)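 Peptides were incubated in human plasma at 37 °C, and samples were collected at different time points. Half-life was calculated from the degradation profile. Major metabolites were identified by LC−MS analysis of the collected samples.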
# [5] = Half life in human plasma at 9 uM at 37 degC by LC-MS analysis; type: ADME, cell-free; procedure, shortened: as §1
# [6] = Prodrug conversion in human plasma assessed as H-Dmt-DArg-Phe-OH metabolite formation at 9 uM after 30 to 45 mins by LC-MS analysis; type: ADME, cell-free; procedure, shortened: as §1
# [7] = Prodrug conversion in human plasma assessed as H-Dmt-DArg-Phe-Phe-Gln-OH metabolite formation at 9 uM after 30 to 45 mins by LC-MS analysis; type: ADME, cell-free
# [8] = tested on: Mus musculus; assay: Antinociceptive activity in sc dosed CD1 mouse assessed as increase in tail-flick latency measured up to 72 hrs post dose; type: functional, organism-based
# Procedure, shortened: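 Radiant heat tail-flick test in mice after subcutaneous injection of 150 μL per mouse. The peptide (0.56 μmol/mouse) was given coformulated with hydrogelator (2% v/w) or conjugated as a biogel (2% v/w). Hydrogelator alone and saline served as controls. Latency was followed as %MPE over time with AUC calculated. Groups were 6−8 mice, reported as mean ± SEM, with two-way ANOVA and Bonferroni post hoc test.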
# [9] = biological target: T1, Mu-type opioid receptor; assay: Agonist activity at human MOR expressed in CHO cell membranes after 60 mins by [35S]GTPgammaS binding assay; type: functional
# Procedure, shortened: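 Membranes from CHO cells stably expressing human MOR; agonist-stimulated [35S]GTPγS binding. Potency given as EC50 and efficacy (full or partial agonism) measured at human MOR.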
# [10] = tested on: Mus musculus; assay: Antinociceptive activity in CD1 mouse assessed as increase in tail-flick latency at 3.9 umol/kg, sc measured up to 3 to 4 hrs post dose; type: functional, organism-based
# Procedure, shortened: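 Radiant heat tail-flick test on an analgesiometer after subcutaneous injection of solutions in mice. Doses were 3.0, 3.9, 4.2 or 6.8 μmol/kg, with saline as control. Response was expressed as %MPE over time and AUC was calculated. Groups were 6−8 mice, reported as mean ± SEM, with two-way ANOVA and Bonferroni post hoc test.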
# [11] = tested on: Mus musculus; assay: Antinociceptive activity in CD1 mouse assessed as increase in tail-flick latency at 1.8 umol/kg, sc measured after 4 hrs post dose; type: functional, organism-based
# [12] = tested on: Mus musculus; assay: Antinociceptive activity in CD1 mouse assessed as increase in tail-flick latency at 0.30 umol, sc co-formulated with H-Phe-Glu-Phe-Gln-Phe-Lys-NH2 measured up to 72 hrs post dose; type: functional, organism-based
# [13] = biological target: T1, Mu-type opioid receptor; assay: Agonist activity at human MOR expressed in human U2OS cells co-expressing enzyme acceptor-tagged beta-arrestin2 fusion protein assessed as induction of beta-arrestin2 recruitment preincubated for 90 mins measured by PathHunter assay; type: functional, cell-based
compound,measurement,setting,value
Cc1cc(O)cc(C)c1C[C@H](N)C(=O)N1CCC[C@H]1C(=O)N[C@@H](Cc1ccccc1)C(=O)N[C@@H](Cc1ccccc1)C(=O)N[C@@H](CCC(N)=O)C(=O)N[C@@H](Cc1ccccc1)C(=O)N[C@@H](CCC(N)=O)C(=O)N[C@@H](Cc1ccccc1)C(=O)N[C@@H](CCCCN)C(N)=O (H-[Dmt]PFFQFQFK-NH2),Ki,[1],5 to 141 nM
Cc1cc(O)cc(C)c1C[C@H](N)C(=O)N1CCC[C@H]1C(=O)N[C@@H](Cc1ccccc1)C(=O)N[C@@H](Cc1ccccc1)C(=O)N[C@@H](CCC(=O)O)C(=O)N[C@@H](Cc1ccccc1)C(=O)N[C@@H](CCC(N)=O)C(=O)N[C@@H](Cc1ccccc1)C(=O)N[C@@H](CCCCN)C(N)=O,Ki,[1],5 to 141 nM
H-FQFQFK-NH2,remaining at 72 h,[2],20%
Cc1cc(O)cc(C)c1C[C@H](N)C(=O)N[C@H](CCCCN)C(=O)N[C@@H](Cc1ccccc1)C(=O)N[C@@H](Cc1ccccc1)C(=O)N[C@@H](CCC(N)=O)C(=O)N[C@@H](Cc1ccccc1)C(=O)N[C@@H](CCC(N)=O)C(=O)N[C@@H](Cc1ccccc1)C(=O)N[C@@H](CCCCN)C(N)=O (H-[Dmt][dK]FFQFQFK-NH2),Ki,[1],5 to 141 nM
same,Activity,[3],Active
Cc1cc(O)cc(C)c1C[C@H](N)C(=O)N[C@H](CCCNC(=N)N)C(=O)N[C@@H](Cc1ccccc1)C(=O)N[C@@H](Cc1ccccc1)C(=O)N[C@@H](CCC(N)=O)C(=O)N[C@@H](Cc1ccccc1)C(=O)N[C@@H](CCC(N)=O)C(=O)N[C@@H](Cc1ccccc1)C(=O)N[C@@H](CCCCN)C(N)=O (H-[Dmt][dR]FFQFQFK-NH2),Drug metabolism,[4],Metabolite_Detected
same,half-life at 9 µM,[5],16 min
same,Drug metabolism,[6],Metabolite_Detected
same,Drug metabolism,[7],Metabolite_Detected
same,Activity,[8],Active
Cc1cc(O)cc(C)c1C[C@H](N)C(=O)N[C@H](CCCNC(=N)N)C(=O)N[C@@H](Cc1ccccc1)C(=O)N[C@@H](Cc1ccccc1)C(=O)N[C@@H](CCC(N)=O)C(=O)N[C@@H](Cc1ccccc1)C(=O)N[C@@H](CCC(N)=O)C(=O)O,Ki,[1],6.16 nM
same,EC50,[9],47.5 nM
same,Activity,[10],Active
H-FEFQFK-NH2,remaining at 72 h,[2],20%
Cc1cc(O)cc(C)c1C[C@H](N)C(=O)N1CCC[C@H]1C(=O)N[C@@H](Cc1c[nH]c2ccccc12)C(=O)N[C@@H](Cc1ccccc1)C(=O)N[C@@H](CCC(N)=O)C(=O)N[C@@H](Cc1ccccc1)C(=O)N[C@@H](CCC(N)=O)C(=O)N[C@@H](Cc1ccccc1)C(=O)N[C@@H](CCCCN)C(N)=O (H-[Dmt]PWFQFQFK-NH2),Ki,[1],5 to 141 nM
Cc1cc(O)cc(C)c1C[C@H](N)C(=O)N[C@H](CCCNC(=N)N)C(=O)N[C@H]1Cc2ccccc2CN(CCC(N)=O)C1=O,Activity,[11],Active
same,Activity,[12],Active
same,Activity,[13],inactive
N=C(N)NCCC[C@@H](NC(=O)[C@@H](N)Cc1ccc(O)cc1)C(=O)N[C@@H](Cc1ccccc1)C(=O)N[C@@H](Cc1ccccc1)C(=O)N[C@@H](CCC(N)=O)C(=O)N[C@@H](Cc1ccccc1)C(=O)N[C@@H](CCC(N)=O)C(=O)N[C@@H](Cc1ccccc1)C(=O)N[C@@H](CCCCN)C(N)=O,half-life at 9 µM,[5],18 min
